What all share (assay type): functional
Experiment [1] is described as follows: Antioxidant activity assessed as H2O2 radical scavenging activity.
Experiment [2] can be described thus: Antioxidant activity assessed as NO radical scavenging activity after 150 mins by griess reagent method. (In general: Griess reagent forms a coloured azo dye with nitrite.)
The subject of experiment [3] is Radical scavenging activity. Briefly: Antioxidant activity assessed as DPPH radical scavenging activity after 30 mins by spectrophotometric assay. Put shortly: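 The compound is mixed with methanolic DPPH and incubated for 30 min at room temperature. Absorbance is read against a blank at 517 nm. Percent scavenging is taken from absorbance of a control with all reagents except the compound versus the sample. Runs are in triplicate, and IC50 is reported.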

The subject of another experiment is Candida albicans. As to the kind of experiment: Antifungal activity against Candida albicans assessed as growth inhibition by NCCLS broth dilution assay. Put shortly:
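Yeast susceptibility is tested by the NCCLS reference broth dilution method. MIC is read as the endpoint, and a DMSO vehicle control is included.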
On the technique in general: Dilution methods test growth across graded concentrations, often in twofold steps.

The next experiment concerns Aspergillus flavus. Briefly: Antifungal activity against Aspergillus flavus assessed as growth inhibition by NCCLS broth dilution assay.
A further experiment relates to Escherichia coli. Briefly: Antibacterial activity against Escherichia coli assessed as growth inhibition by microdilution broth susceptibility assay.
A further experiment deals with Klebsiella pneumoniae. As to the kind of experiment: Antibacterial activity against Klebsiella pneumoniae assessed as growth inhibition by microdilution broth susceptibility assay.
The next experiment has as its system Bacillus subtilis. Briefly: Antibacterial activity against Bacillus subtilis assessed as growth inhibition by microdilution broth susceptibility assay.
The test system of another experiment is Staphylococcus aureus. As to the kind of experiment: Antibacterial activity against Staphylococcus aureus assessed as growth inhibition by microdilution broth susceptibility assay.

The structures appear in SMILES notation. ≈ marks a conversion by molar mass, not a printed value. Bounds are passed on as bounds.

The term IC50 denotes the concentration that inhibits the measured activity by half. A word on the MIC: it is the smallest concentration in the dilution series that meets the test's criterion for growth inhibition.

On to `Cc1ccc(-c2nnc3sc(-c4[se]c5ncnc(Nc6ccc(F)c(Cl)c6)c5c4C)nn23)cc1`, for which the IC50 in experiment [1] came to 18.36 mg/L (≈ 33.1 µM); in experiment [2] it was 16.52 mg/L (≈ 29.8 µM); in experiment [3], 12.86 mg/L (≈ 23.2 µM). In addition, the MIC with Candida albicans stood at 25 mg/L (≈ 45.1 µM); in the experiment with Aspergillus flavus it was 12.5 mg/L (≈ 22.5 µM); in the experiment on Escherichia coli it was 12.5 mg/L; in the experiment with Klebsiella pneumoniae, 12.5 mg/L; in the experiment with Bacillus subtilis it was 12.5 mg/L; in the experiment with Staphylococcus aureus, 6.25 mg/L.
Regarding `Cc1ccc(-c2nnc3sc(-c4[se]c5ncnc(Nc6ccc(Cl)cc6)c5c4C)nn23)cc1`, the IC50 in experiment [1] was determined as 19.14 mg/L (≈ 35.6 µM); in experiment [2], 21.64 mg/L (≈ 40.3 µM); in [3] it was 13.31 mg/L (≈ 24.8 µM). Also, the MIC in the experiment with Candida albicans is > 100 mg/L; with Aspergillus flavus it was 50 mg/L (≈ 93.1 µM); in the experiment on Escherichia coli, 50 mg/L; with Klebsiella pneumoniae it was 25 mg/L; with Bacillus subtilis, 50 mg/L; in the experiment on Staphylococcus aureus, 25 mg/L.
Consider `COc1ccc(-c2nnc3sc(-c4[se]c5ncnc(Nc6ccc(Cl)cc6)c5c4C)nn23)cc1`, for which the IC50 in experiment [1] came to 21.09 mg/L (≈ 38.1 µM); in experiment [2] it was 19.82 mg/L (≈ 35.8 µM); in experiment [3], 12.75 mg/L (≈ 23.1 µM). The MIC was 6.25 mg/L (≈ 11.3 µM) with Candida albicans; 6.25 mg/L (≈ 11.3 µM) in the experiment on Aspergillus flavus; 12.5 mg/L with Escherichia coli; 25 mg/L with Klebsiella pneumoniae; 25 mg/L in the experiment on Bacillus subtilis; 12.5 mg/L with Staphylococcus aureus.
As to `Cc1cc(C(C)(C)C)c(O)c(C(C)(C)C)c1` [BUTYLATED HYDROXYTOLUENE], the values for the IC50 in [1], in experiment [2] and in [3] were 17.82 mg/L (≈ 80.9 µM), 19.06 mg/L (≈ 86.5 µM) and 16.53 mg/L (≈ 75 µM), respectively.
On to `Cc1c(-c2nn3c(-c4ccc([N+](=O)[O-])cc4)nnc3s2)[se]c2ncnc(Nc3ccc(Cl)cc3)c12`, for which the IC50 in experiment [1] was 48.31 mg/L (≈ 85.1 µM); in [2], 46.92 mg/L (≈ 82.6 µM); in experiment [3], 33.28 mg/L (≈ 58.6 µM). For the same compound, the MIC in the experiment with Candida albicans, with Aspergillus flavus, with Escherichia coli, in the experiment with Klebsiella pneumoniae, in the experiment on Bacillus subtilis and in the experiment on Staphylococcus aureus was > 100 mg/L throughout.
With `O=C(O)c1cn(C2CC2)c2cc(N3CCNCC3)c(F)cc2c1=O` [CIPROFLOXACIN], the MIC in the experiment with Klebsiella pneumoniae and with Bacillus subtilis was 6.25 mg/L each time.
As to `Cc1c(-c2nn3c(-c4ccccc4)nnc3s2)[se]c2ncnc(Nc3ccc(F)c(Cl)c3)c12`, the values for the IC50 in [1], in [2] and in experiment [3] were 22.92 mg/L (≈ 42.4 µM), 20.27 mg/L (≈ 37.5 µM) and 13.24 mg/L (≈ 24.5 µM), respectively. For the same compound, the MIC came out at 25 mg/L (≈ 46.2 µM) with Candida albicans; 50 mg/L (≈ 92.4 µM) with Aspergillus flavus; 100 mg/L with Escherichia coli; 100 mg/L in the experiment on Klebsiella pneumoniae; 50 mg/L in the experiment with Bacillus subtilis; 50 mg/L in the experiment on Staphylococcus aureus.
As for `Cc1c(-c2nn3c(-c4ccc([N+](=O)[O-])cc4)nnc3s2)[se]c2ncnc(Nc3ccc(F)c(Cl)c3)c12`, the IC50 amounted to 36.42 mg/L (≈ 62.2 µM) in experiment [1], 30.17 mg/L (≈ 51.5 µM) in experiment [2] and 26.94 mg/L (≈ 46 µM) in experiment [3]. In addition, the MIC was > 100 mg/L in the experiment with Candida albicans; > 100 mg/L in the experiment with Aspergillus flavus; 50 mg/L in the experiment with Escherichia coli; 50 mg/L in the experiment with Klebsiella pneumoniae; 100 mg/L in the experiment with Bacillus subtilis; 100 mg/L in the experiment on Staphylococcus aureus.
Consider `Cc1c(-c2nn3c(-c4ccc(O)cc4)nnc3s2)[se]c2ncnc(Nc3ccc(F)c(Cl)c3)c12`, for which the IC50 was 12.54 mg/L (≈ 22.5 µM) in experiment [1], 8.2 mg/L (≈ 14.7 µM) in experiment [2] and 9.46 mg/L (≈ 17 µM) in [3]. For the same compound, the MIC was 1.56 mg/L (≈ 2.8 µM) in the experiment on Candida albicans; 1.56 mg/L (≈ 2.8 µM) in the experiment on Aspergillus flavus; 3.12 mg/L in the experiment with Escherichia coli; 3.12 mg/L in the experiment with Klebsiella pneumoniae; 3.12 mg/L with Bacillus subtilis; 3.12 mg/L in the experiment with Staphylococcus aureus.
As to `O=C1O[C@H]([C@@H](O)CO)C(O)=C1O` [ASCORBIC ACID], the IC50 was determined as 15.24 mg/L (≈ 86.5 µM) in experiment [1], 14.62 mg/L (≈ 83 µM) in experiment [2] and 12.27 mg/L (≈ 69.7 µM) in experiment [3].
As for `Cc1c(-c2nn3c(-c4ccc(O)cc4)nnc3s2)[se]c2ncnc(Nc3ccc(Cl)cc3)c12`, the values for the IC50 in [1], in experiment [2] and in experiment [3] were 15.38 mg/L (≈ 28.5 µM), 13.72 mg/L (≈ 25.5 µM) and 11.02 mg/L (≈ 20.4 µM), respectively. For the same compound, the minimal inhibitory concentration (MIC) was 1.56 mg/L (≈ 2.89 µM) in the experiment with Candida albicans; 3.12 mg/L (≈ 5.79 µM) in the experiment with Aspergillus flavus; 6.25 mg/L in the experiment with Escherichia coli; 6.25 mg/L with Klebsiella pneumoniae; 3.12 mg/L in the experiment with Bacillus subtilis; 6.25 mg/L in the experiment on Staphylococcus aureus.
For the compound `OC(Cn1cncn1)(Cn1cncn1)c1ccc(F)cc1F` [FLUCONAZOLE], the MIC in the experiment on Candida albicans and in the experiment on Aspergillus flavus was 3.12 mg/L (≈ 10.2 µM) in each case.
As for `Cc1c(-c2nn3c(-c4ccccc4)nnc3s2)[se]c2ncnc(Nc3ccc(Cl)cc3)c12`, the concentration for half-maximal inhibition (IC50) in [1] is 17.03 mg/L (≈ 32.6 µM); in experiment [2], 18.41 mg/L (≈ 35.2 µM); in experiment [3], 14.82 mg/L (≈ 28.3 µM). Also, the MIC in the experiment on Candida albicans is > 100 mg/L; in the experiment on Aspergillus flavus, 50 mg/L (≈ 95.6 µM); in the experiment with Escherichia coli, > 100 mg/L; in the experiment on Klebsiella pneumoniae it was > 100 mg/L; in the experiment on Bacillus subtilis it was > 100 mg/L; in the experiment with Staphylococcus aureus, 50 mg/L.
For `COc1ccc(-c2nnc3sc(-c4[se]c5ncnc(Nc6ccc(F)c(Cl)c6)c5c4C)nn23)cc1`, the IC50 in [1] amounted to 17.08 mg/L (≈ 29.9 µM); in experiment [2], 12.74 mg/L (≈ 22.3 µM); in experiment [3], 10.41 mg/L (≈ 18.2 µM). Also, the MIC was found to be 3.12 mg/L (≈ 5.47 µM) in the experiment with Candida albicans; 3.12 mg/L (≈ 5.47 µM) in the experiment with Aspergillus flavus; 6.25 mg/L in the experiment on Escherichia coli; 6.25 mg/L in the experiment on Klebsiella pneumoniae; 3.12 mg/L in the experiment with Bacillus subtilis; 6.25 mg/L in the experiment with Staphylococcus aureus.

The record behind these values is ChEMBL document CHEMBL3124903, “Synthesis, docking and evaluation of antioxidant and antimicrobial activities of novel 1,2,4-triazolo[3,4-b][1,3,4]thiadiazol-6-yl)selenopheno[2,3-d]pyrimidines” (Eur J Med Chem, 2014).
